Key:
[1] = molecular target: Mitogen-activated protein kinase 9 (Homo sapiens) (UniProt P45984); experiment: Inhibition of JNK2 at 1 uM
How it was run: (§1)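 Single-concentration screen on the Ambit KINOMEscan platform, run against a panel of 250–400 kinases. Per-kinase inhibition was also summarized as S(90), the fraction of kinases inhibited by more than 90%.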

[2] = molecular target: T1, Mitogen-activated protein kinase kinase kinase kinase 3 (Homo sapiens) (UniProt Q8IVH8); experiment: Inhibition of MAP4K3 at 1 uM; how it was run: as §1
T1 sequence (whole entry): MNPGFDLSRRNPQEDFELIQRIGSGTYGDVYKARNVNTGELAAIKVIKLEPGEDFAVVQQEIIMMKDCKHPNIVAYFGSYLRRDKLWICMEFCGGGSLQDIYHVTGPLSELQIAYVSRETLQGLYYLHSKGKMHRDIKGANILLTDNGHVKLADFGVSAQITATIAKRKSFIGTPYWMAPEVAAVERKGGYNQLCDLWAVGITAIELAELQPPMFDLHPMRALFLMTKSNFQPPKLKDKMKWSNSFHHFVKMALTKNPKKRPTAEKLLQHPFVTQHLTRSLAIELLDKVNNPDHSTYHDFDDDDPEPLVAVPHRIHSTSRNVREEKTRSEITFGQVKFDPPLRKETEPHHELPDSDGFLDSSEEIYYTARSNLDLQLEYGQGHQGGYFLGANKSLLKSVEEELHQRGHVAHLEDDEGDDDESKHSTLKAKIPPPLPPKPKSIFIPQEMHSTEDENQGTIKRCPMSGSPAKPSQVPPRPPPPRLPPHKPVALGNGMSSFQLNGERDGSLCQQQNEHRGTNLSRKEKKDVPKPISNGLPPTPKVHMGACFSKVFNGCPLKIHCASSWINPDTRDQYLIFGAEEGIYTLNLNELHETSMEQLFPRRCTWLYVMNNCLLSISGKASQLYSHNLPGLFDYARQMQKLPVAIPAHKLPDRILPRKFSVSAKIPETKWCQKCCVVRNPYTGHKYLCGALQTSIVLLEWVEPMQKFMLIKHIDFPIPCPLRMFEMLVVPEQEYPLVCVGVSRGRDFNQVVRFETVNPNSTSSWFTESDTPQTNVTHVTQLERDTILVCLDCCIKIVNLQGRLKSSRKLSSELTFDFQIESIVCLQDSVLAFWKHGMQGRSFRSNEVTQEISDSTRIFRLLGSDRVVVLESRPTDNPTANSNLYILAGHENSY

[3] = molecular target: T2, MAP/microtubule affinity-regulating kinase 4 (Homo sapiens) (UniProt Q96L34); experiment: Inhibition of MARK4 at 1 uM
T2 sequence (whole entry): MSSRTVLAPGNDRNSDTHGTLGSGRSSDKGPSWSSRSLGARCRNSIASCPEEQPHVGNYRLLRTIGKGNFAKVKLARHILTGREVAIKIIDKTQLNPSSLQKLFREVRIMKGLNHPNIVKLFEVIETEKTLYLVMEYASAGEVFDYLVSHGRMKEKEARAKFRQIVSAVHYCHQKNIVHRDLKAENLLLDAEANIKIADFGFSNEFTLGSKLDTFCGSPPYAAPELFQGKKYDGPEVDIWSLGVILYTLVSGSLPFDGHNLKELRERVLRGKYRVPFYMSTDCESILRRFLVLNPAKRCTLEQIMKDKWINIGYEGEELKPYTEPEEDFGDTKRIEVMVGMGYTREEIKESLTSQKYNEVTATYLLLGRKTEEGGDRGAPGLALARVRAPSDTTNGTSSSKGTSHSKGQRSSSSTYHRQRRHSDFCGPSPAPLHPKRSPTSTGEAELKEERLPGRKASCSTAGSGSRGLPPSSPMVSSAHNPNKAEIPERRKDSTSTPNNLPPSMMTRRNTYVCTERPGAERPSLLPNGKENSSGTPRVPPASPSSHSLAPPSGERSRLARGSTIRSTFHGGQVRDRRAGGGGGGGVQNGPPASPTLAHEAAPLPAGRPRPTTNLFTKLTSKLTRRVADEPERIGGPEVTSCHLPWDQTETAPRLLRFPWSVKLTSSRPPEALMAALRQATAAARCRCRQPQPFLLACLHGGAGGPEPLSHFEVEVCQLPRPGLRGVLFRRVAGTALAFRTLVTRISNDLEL
How it was run: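 Kinase-panel screen using KINOMEscan technology, with 250–400 kinases per panel. Each compound was tested at a single concentration, and inhibition of each kinase was recorded. Selectivity was summarised as S(90), the fraction of kinases inhibited by more than 90%.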

[4] = molecular target: Cyclin-dependent kinase 18 (Homo sapiens) (UniProt Q07002); experiment: Inhibition of PCTK3 at 1 uM
Cyclin-dependent kinase 18 (Homo sapiens), sequence (Q07002 whole entry, the tested form may be a part): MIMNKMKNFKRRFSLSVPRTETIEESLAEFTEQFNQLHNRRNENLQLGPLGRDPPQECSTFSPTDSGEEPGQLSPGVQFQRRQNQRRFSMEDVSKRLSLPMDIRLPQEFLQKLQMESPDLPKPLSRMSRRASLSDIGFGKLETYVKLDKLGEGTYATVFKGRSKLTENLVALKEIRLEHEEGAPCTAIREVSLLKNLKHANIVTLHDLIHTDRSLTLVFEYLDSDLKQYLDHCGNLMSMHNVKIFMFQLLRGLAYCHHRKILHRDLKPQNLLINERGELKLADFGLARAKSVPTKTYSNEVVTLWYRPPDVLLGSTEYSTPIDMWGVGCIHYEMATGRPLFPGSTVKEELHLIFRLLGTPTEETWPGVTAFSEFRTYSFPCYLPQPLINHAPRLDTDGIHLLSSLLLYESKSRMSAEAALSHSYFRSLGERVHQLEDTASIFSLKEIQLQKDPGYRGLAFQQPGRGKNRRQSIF

[5] = molecular target: Ribosomal protein S6 kinase alpha-4 (Homo sapiens) (UniProt O75676); experiment: Inhibition of RPS6KA4 C-terminal domain2 at 1 uM
Ribosomal protein S6 kinase alpha-4 (Homo sapiens), sequence (O75676 whole entry, looked up, the tested form may be a part): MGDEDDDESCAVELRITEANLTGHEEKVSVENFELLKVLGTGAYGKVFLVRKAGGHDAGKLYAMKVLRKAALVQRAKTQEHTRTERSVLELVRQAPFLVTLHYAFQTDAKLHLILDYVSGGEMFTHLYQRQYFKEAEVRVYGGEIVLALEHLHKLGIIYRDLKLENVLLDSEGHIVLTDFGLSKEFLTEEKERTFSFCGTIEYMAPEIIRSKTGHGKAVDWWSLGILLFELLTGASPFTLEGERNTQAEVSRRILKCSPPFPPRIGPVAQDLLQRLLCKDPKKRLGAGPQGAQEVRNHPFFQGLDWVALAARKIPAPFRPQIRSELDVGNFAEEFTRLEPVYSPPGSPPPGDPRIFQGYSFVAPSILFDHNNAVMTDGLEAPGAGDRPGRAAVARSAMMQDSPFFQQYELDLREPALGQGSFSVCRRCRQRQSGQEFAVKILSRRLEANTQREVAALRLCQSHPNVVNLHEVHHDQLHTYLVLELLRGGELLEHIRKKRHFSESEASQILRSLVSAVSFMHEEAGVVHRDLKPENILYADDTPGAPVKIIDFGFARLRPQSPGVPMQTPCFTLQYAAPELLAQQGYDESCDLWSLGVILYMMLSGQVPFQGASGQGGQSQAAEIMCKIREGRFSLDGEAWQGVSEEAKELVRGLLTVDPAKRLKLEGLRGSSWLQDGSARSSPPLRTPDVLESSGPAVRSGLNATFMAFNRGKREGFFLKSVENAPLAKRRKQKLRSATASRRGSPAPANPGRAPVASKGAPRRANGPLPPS

[6] = molecular target: Serine/threonine-protein kinase tousled-like 2 (Homo sapiens) (UniProt Q86UE8); experiment: Inhibition of TLK2 at 1 uM
Serine/threonine-protein kinase tousled-like 2 (Homo sapiens), sequence (Q86UE8 whole entry, looked up): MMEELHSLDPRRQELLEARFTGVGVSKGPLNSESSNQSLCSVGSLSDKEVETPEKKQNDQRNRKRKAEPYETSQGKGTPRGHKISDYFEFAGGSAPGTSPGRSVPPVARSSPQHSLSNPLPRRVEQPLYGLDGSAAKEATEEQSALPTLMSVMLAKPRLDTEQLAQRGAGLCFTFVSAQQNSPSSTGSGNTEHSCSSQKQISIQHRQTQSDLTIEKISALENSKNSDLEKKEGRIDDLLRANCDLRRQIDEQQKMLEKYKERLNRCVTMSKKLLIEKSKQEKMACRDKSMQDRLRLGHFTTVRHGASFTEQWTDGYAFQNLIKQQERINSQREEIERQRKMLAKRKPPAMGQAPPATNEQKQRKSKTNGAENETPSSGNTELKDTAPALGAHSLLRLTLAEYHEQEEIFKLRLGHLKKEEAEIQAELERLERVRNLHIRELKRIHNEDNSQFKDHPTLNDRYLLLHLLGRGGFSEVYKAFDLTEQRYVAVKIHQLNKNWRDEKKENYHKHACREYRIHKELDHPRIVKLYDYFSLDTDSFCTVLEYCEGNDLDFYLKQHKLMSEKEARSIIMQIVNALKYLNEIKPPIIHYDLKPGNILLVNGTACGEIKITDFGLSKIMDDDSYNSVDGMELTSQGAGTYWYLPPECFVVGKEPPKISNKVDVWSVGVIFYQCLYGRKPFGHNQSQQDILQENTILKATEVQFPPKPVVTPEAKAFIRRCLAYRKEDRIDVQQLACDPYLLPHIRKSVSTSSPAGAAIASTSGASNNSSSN

[7] = molecular target: Calcium/calmodulin-dependent protein kinase type II subunit alpha (Homo sapiens) (UniProt Q9UQM7); experiment: Inhibition of CAMK2A at 1 uM
Calcium/calmodulin-dependent protein kinase type II subunit alpha (Homo sapiens), sequence (Q9UQM7 whole entry): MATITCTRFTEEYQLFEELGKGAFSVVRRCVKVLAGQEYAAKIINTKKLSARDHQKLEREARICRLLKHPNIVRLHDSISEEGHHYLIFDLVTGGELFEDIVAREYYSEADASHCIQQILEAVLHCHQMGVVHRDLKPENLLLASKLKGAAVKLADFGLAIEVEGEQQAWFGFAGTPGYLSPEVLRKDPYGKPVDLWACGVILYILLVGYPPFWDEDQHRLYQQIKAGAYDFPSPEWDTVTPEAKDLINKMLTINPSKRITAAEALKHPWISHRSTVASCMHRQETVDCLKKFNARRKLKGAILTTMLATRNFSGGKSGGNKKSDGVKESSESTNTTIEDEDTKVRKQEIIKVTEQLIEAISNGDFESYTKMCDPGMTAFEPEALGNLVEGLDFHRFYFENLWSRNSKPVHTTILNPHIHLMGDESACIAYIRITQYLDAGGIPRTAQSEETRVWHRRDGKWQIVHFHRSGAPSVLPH
How it was run: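 Ambit KINOMEscan screen at a single concentration across a 250–400 kinase panel, recorded as percent inhibition. Selectivity was expressed as S(90), the fraction of kinases inhibited >90%.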

[8] = molecular target: T3, Megakaryocyte-associated tyrosine-protein kinase (Homo sapiens) (UniProt P42679); experiment: Inhibition of CTK at 1 uM
T3 sequence (whole entry): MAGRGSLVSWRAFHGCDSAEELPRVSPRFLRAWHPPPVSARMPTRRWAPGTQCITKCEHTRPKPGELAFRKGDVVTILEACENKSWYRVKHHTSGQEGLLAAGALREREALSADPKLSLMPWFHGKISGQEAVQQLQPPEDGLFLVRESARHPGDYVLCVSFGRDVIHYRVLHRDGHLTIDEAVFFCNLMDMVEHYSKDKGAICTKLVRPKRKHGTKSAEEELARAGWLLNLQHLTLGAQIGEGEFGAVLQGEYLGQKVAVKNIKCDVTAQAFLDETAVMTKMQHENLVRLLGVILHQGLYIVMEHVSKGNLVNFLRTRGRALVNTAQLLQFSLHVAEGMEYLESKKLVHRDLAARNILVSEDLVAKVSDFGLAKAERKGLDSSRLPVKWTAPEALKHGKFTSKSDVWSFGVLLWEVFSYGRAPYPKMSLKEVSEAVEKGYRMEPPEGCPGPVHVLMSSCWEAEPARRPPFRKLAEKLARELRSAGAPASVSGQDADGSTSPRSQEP

Mitogen-activated protein kinase 9 (Homo sapiens), sequence (P45984 whole entry, looked up): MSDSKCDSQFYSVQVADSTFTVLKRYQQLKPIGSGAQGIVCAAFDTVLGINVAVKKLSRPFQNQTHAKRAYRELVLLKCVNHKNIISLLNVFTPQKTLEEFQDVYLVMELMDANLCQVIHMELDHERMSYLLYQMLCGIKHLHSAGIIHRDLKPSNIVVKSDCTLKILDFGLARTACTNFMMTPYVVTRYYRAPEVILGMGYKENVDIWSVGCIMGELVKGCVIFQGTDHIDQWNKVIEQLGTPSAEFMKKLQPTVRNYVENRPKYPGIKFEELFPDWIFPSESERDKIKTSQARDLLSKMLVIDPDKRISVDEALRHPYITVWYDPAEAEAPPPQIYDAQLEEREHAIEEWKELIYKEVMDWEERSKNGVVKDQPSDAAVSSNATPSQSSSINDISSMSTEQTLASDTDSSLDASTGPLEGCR

Row | inhibition [1] | inhibition [2] | inhibition [3] | inhibition [4] | inhibition [5] | inhibition [6] | inhibition [7] | inhibition [8] | Compound
1 | < 50% | < 50% | < 50% |  |  | < 50% | < 50% |  | O=C(O)c1ccc(-c2cnc3c(c2)N(Cc2cc(Cl)ccc2C(F)(F)F)CCN3)cc1
2 | < 50% | < 50% | < 50% |  |  | < 50% | < 50% | < 50% | O=C(c1ccc(-c2cnc3c(c2)N(Cc2cc(Cl)ccc2C(F)(F)F)CCN3)cc1)N1CCCCC1
3 | < 50% | < 50% | < 50% |  |  | < 50% | < 50% | < 50% | COC1CCN(C(=O)c2ccc(-c3cnc4c(c3)N(Cc3cc(Cl)ccc3C(F)(F)F)CCN4)cc2)CC1
4 | < 50% | < 50% | < 50% |  |  | < 50% | < 50% | < 50% | O=C(c1ccc(-c2cnc3c(c2)N(Cc2cc(Cl)ccc2C(F)(F)F)CCN3)cc1)N1CCC(N2CCCC2)CC1

Continued, molecule first:

Row | Compound | inhibition [1] | inhibition [2] | inhibition [3] | inhibition [4] | inhibition [5] | inhibition [6] | inhibition [7] | inhibition [8]
5 | CC(=O)N1CCN(c2cc(-c3cnc4c(c3)N(Cc3cc(Cl)ccc3C(F)(F)F)CCN4)ccn2)CC1 | < 50% | < 50% | < 50% | < 50% | < 50% | < 50% | < 50% | < 50%
6 | CN1CCN(c2ccc(-c3cnc4c(c3)N(Cc3cc(Cl)ccc3C(F)(F)F)CCN4)cn2)CC1 | < 50% | < 50% | < 50% | < 50% | < 50% | < 50% | < 50% | < 50%
7 | CN1CCN(c2ccc(-c3cnc4c(c3)N(Cc3cc(F)ccc3F)CCN4)cn2)CC1 | < 50% | < 50% | < 50% | < 50% | < 50% | < 50% | < 50% | < 50%
8 | CN1CCN(c2ccc(-c3cnc4c(c3)N(Cc3cc(Cl)ccc3Cl)CCN4)cn2)CC1 | < 50% | < 50% | < 50% | < 50% | < 50% | < 50% | < 50% | < 50%
9 | CN1CCN(c2ccc(-c3cnc4c(c3)N(Cc3c(F)ccc(F)c3Cl)CCN4)cn2)CC1 | < 50% | 91% | < 50% | < 50% | < 50% | < 50% | < 50% | < 50%
10 | FC(F)(F)c1ccc(Cl)cc1CN1CCNc2ncc(-c3ccnc(N4CCNCC4)c3)cc21 | < 50% | 70% | < 50% | < 50% | < 50% | < 50% | < 50% | < 50%

Reference: ChEMBL document CHEMBL1165965, “Synthesis and structure-activity relationships of 1,2,3,4-tetrahydropyrido[2,3-b]pyrazines as potent and selective inhibitors of the anaplastic lymphoma kinase” (Bioorg Med Chem, 2010)
